Hits are enriched below; roughly 3.7% of the tested compounds scored in any of these assays.
hERG rescue: hERG (human) protection from proarrhythmic block; Q12809; CHO-hERG, FluxOR thallium flux, dofetilide IC70 present; activation (rescue from dofetilide block), less the hit threshold, % at 10 µM; 310,000 compounds, 0.51% hits; AID 1511;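 active = activation above the mean of controls blocked by dofetilide plus 5 SD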;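 note: thallium influx through hERG after potassium depolarization seen as dye fluorescence rise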
KCNQ1 pot: potentiators or activators of human KCNQ1 potassium channel; P51787; CHO-K1 KCNQ1, thallium flux FluxOR fluorescence; active compounds read high; B-score at 10 µM; 310,000 compounds, 0.35% hits;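 active = fluorescence ratio B-score, a plate-corrected score, at least three library SD, with initial intensity B-score within 5 SD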
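Schedule – 37 °C overnight plating, 90-min dark dye load, 20-min compound pretreatment · System – stable KCNQ1 CHO-K1 line · Probe or stimulus – thallium- and potassium-containing depolarizing buffer · Measured by – kinetic FluxOR fluorescence, 10 s baseline plus 110 s post-stimulus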
Kir21 inh: blocks the mouse Kir2.1 inward-rectifier potassium channel; P35561; HEK293-Kir2.1, FluxOR thallium flux fluorescence; active compounds read low; B-score at 10 µM; 310,000 compounds, 0.85% hits; AID 1672;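 active = fluorescence ratio B-score at or below minus 3 SD of library scores, with starting-brightness B-score within 2 SD, cut at about -4.2 in these data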;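 note: channel flux triggered by added potassium and thallium sulfate stimulus; B-score of peak minus minimum fluorescence over baseline after thallium stimulus; more negative B-score means stronger Kir2.1 block with less thallium influx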
KCNK9 block: human KCNK9 channel inhibition; HEK293 KCNK9, FluxOR thallium flux fluorescence; active compounds read low; AID 488922; B-score at 10 µM; 310,000 compounds, 1.2% hits;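 active = ratio B-score over 3 SD below the library mean, with starting fluorescence within 5 SD of its mean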;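 note: negative B-score means less thallium flux so channel inhibition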
KCNQ1 block: human KCNQ1 channel inhibition; B-score at 10 µM; CHO-K1 KCNQ1, FluxOR thallium flux fluorescence; active compounds read high; AID 2642; P51787; 310,000 compounds, 1.3% hits;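 active = compounds whose thallium flux B-score, printed positive for inhibition, exceeds three library SD while starting fluorescence stays within three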;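 note: channel opened by potassium depolarization with thallium stimulus after 20 min compound exposure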
KCNK3 inh: human KCNK3 channel inhibition, primary screen; AID 602410; O14649; CHO-KCNK3 thallium flux, FluxOR fluorescence; active compounds read low; 340,000 compounds, 0.84% hits; B-score at 10 µM;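 active = B-score under library mean minus 4 SD, starting fluorescence ratio at most library mean plus 5 SD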;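 note: more negative B-score means stronger inhibition of thallium flux through KCNK3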
Target sequence (O14649 whole entry, looked up): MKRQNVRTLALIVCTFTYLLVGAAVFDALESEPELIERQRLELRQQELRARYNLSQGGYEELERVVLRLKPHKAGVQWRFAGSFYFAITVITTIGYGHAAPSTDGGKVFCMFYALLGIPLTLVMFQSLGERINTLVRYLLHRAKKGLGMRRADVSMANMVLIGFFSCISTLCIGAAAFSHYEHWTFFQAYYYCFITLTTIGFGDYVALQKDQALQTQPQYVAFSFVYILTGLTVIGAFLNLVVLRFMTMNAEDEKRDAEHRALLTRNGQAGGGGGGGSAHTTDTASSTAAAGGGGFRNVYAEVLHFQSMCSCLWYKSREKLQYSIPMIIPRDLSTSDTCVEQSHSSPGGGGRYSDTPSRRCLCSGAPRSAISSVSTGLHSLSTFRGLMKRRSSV
KCNK9 inh conf: confirmation of human KCNK9 potassium channel inhibitors; AID 492992; inhibition, % at 10 µM; shares compounds with KCNK9 block; HEK293 KCNK9 cells, FluxOR thallium flux fluorescence; 4,900 compounds, 43% hits;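 active = thallium signal inhibited by more than 5 SD of the compound-free buffer control wells, on both duplicate plates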;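 note: 0% = assay buffer control wells without compound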
Kir21 sel: mouse Kir2.1 off-target activity of KCNK9 modulators. shares compounds with KCNK9 block. Kir2.1 cells, FluxOR thallium flux fluorescence. inhibition, % at 10 µM. 4,900 compounds, 4% hits. AID 492993;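 active = thallium signal drop more than 5 SD beyond the mean of the no-compound control wells, seen in both duplicate plates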;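 note: signal is fluorescence rise after thallium addition divided by baseline fluorescence; plate controls were assay buffer only for no effect and full block by chlorpromazine control for full effect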
KCNK9 uninduced: second check of KCNK9 modulator effects in non-induced HEK293 cells; shares compounds with KCNK9 block; FluxOR thallium flux; inhibition, % at 10 µM; 4,900 compounds, 40% hits; AID 492997;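 active = thallium signal drop beyond 5 SD of the untreated control mean, on both duplicate plates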;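 note: plate controls were buffer only IC0 wells for no effect and SID17386958 at its maximal inhibitory level for full effect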
Active calls of the source: *; i = inactive; . = no result shown.

SMILES	hERG rescue	KCNQ1 pot	Kir21 inh	KCNK9 block	KCNQ1 block	KCNK3 inh	KCNK9 inh conf	Kir21 sel	KCNK9 uninduced
Cc1sc2nc(C3CC3)nc(SCC(=O)N3CCc4ccccc4C3)c2c1C	-16	i	-0.72	i	i	i	i	i	i
CCN(CC)CC1CN(N=Cc2ccc([N+](=O)[O-])o2)C(=O)O1 (stereo not drawn)	.	.	.	.	.	i	.	.	.
CC1(NC(=O)Cn2cc(C(F)(F)F)ccc2=O)CCS(=O)(=O)C1 (stereo not drawn)	.	.	.	.	.	i	.	.	.
O=C(O)c1cccc(CSc2nc(-c3ccccc3)cc(C(F)(F)F)n2)c1	-18	i	0.09	i	i	i	.	.	.
CC(=O)c1cccc(NCC(=O)N2CCN(S(=O)(=O)c3ccccc3)CC2)c1	.	.	.	.	.	i	.	.	.
Cc1ccccc1Nc1nnc(SCC(=O)NCC2CCCO2)s1 (stereo not drawn)	.	.	.	.	.	i	.	.	.
Cc1ccc(NC(=O)CSCC(=O)NNC(=O)c2nn(C)c(=O)c3ccccc23)cc1	.	.	.	.	.	i	.	.	.
Cc1ccc(S(=O)(=O)NC(=O)c2ccc(-c3ccc(C)c4ccccc34)o2)cc1	-19	i	0.46	i	i	i	i	i	i
COC(=O)C1=C(C)N=C2SC(C)C(=O)N2C1/C=C/c1ccccc1OC (stereo not drawn)	-7	i	0.33	i	i	i	.	.	.
Oc1c(Cl)cc(Cl)cc1/C=N/Nc1ncc(Br)cn1	-11	i	0.42	i	i	i	.	.	.
CCOc1cc(/C=C2\C(=N)N3N=CSC3=NC2=O)ccc1OS(=O)(=O)c1ccccc1	-32	i	-5*	i	i	i	i	i	i
C=CCNC(=O)c1c(CSc2ccc(Cl)cc2)noc1C(=O)NCc1ccccc1	-21	i	1.3	i	i	i	i	i	i
CCC(C)N1C(=O)N(c2cccc(Cl)c2)C(C)(O)CC1(C)C (stereo not drawn)	-5	i	-1.9	i	i	i	.	.	.
CC(C)Cn1c2c(c(O)c(C(=O)Nc3ncccc3O)c1=O)CCCC2	-10	i	-1.5	-9.7*	i	i	55%*	i	40%*
CC12CCC(C(=O)NCCc3ccccc3)(OC1=O)C2(C)C (stereo not drawn)	-2	i	1.9	i	i	i	i	i	i
CN(C(=O)CSc1ncnc2scc(-c3ccccc3)c12)C1CCS(=O)(=O)C1 (stereo not drawn)	-9	i	-0.44	i	i	i	.	.	.
CCOC(=O)C(NC(=O)c1ccccc1Cl)(Nc1ccc(C(F)(F)F)cc1)C(F)(F)F (stereo not drawn)	-7	i	-0.17	-12*	i	i	66%*	i	42%*
O=C(C1CCCN(S(=O)(=O)c2cccc3nsnc23)C1)N1CCc2ccccc21 (stereo not drawn)	-8	i	0.03	i	i	i	i	i	i
CCC(C(=O)Nc1nc(C)c(C(=O)OC)s1)c1ccccc1 (stereo not drawn)	-13	i	-1.4	-9.4*	i	i	30%*	i	26%*
O=C(c1cc2ccccc2oc1=O)N(Cc1ccccc1F)C1CCS(=O)(=O)C1 (stereo not drawn)	-9	i	0.75	i	i	i	.	.	.
COc1ccc(NC(=O)c2ccco2)c2ccccc12	-12	i	1.7	i	i	i	.	.	.
O=C(N[C@H](Cc1ccc(Cl)cc1)C(=O)O)OCC1c2ccccc2-c2ccccc21	-13	i	0.39	i	i	i	.	.	.
CCC(C(=O)N1CCN(c2cccc(Cl)c2)CC1)c1ccccc1 (stereo not drawn)	-8	i	0.15	-11*	i	-11*	50%*	i	32%*
CCn1c(SCc2ccc(Cl)cc2Cl)nc2nc3c(cc2c1=O)CCCC3	-13	i	0.32	i	i	i	i	i	i
Cc1ccc(/C=N/N2CCN(Cc3cccc4ccccc34)CC2)s1	-4	i	-0.02	i	i	i	i	i	i
SMILES	hERG rescue	KCNQ1 pot	Kir21 inh	KCNK9 block	KCNQ1 block	KCNK3 inh	KCNK9 inh conf	Kir21 sel	KCNK9 uninduced
CCC1SC2=NC(C)=C(C(=O)OCCOC)C(/C=C/c3ccccc3OC)N2C1=O (stereo not drawn)	-14	i	-0.3	i	i	i	i	i	34%*
CC(C)CN1CC(C)C(=O)NC1=S (stereo not drawn)	.	.	.	.	.	i	.	.	.
C=C(C)Cn1c(CCNC(=O)CC)nc2ccccc21	-13	i	-1.1	i	i	i	.	.	.
CCOc1ccc(S(=O)(=O)NCCC(=O)NCc2ccc(OC)c(OC)c2)cc1	.	.	.	.	.	i	.	.	.
CCSc1nc(N2CCCCC2)c2c(c1C#N)CCCC2	-12	i	0.11	-12*	i	i	57%*	i	46%*
CCc1ccccc1OCC(=O)Nc1cccc(S(=O)(=O)NC2=NCCC2)c1	.	.	.	.	.	i	.	.	.
COc1ccc([C@H]2CC(=O)C=C(c3ccc(OC)nc3)C2)cc1	.	.	.	.	.	i	.	.	.
O=C(OCC(=O)N(Cc1ccccc1)Cc1ccccc1)c1ccccc1O	.	.	.	.	.	i	.	.	.
CCOc1ccccc1C1c2[nH]c3ccccc3c2C[C@H]2C(=O)N(C3CCN(Cc4ccccc4)CC3)CC(=O)N12 (stereo partly drawn)	-14	i	1.1	i	i	i	i	i	i
CC(C)Oc1ccc(C(CC(=O)O)Cc2ccccc2)cc1 (stereo not drawn)	0	i	0.03	i	i	i	.	.	.
O=C(NNC(=S)Nc1ccc(Cl)c(Cl)c1)c1cccc([N+](=O)[O-])c1	-26	i	-1.4	i	11*	i	i	i	i
O=C(O)c1nn(-c2ccccc2)c(-c2ccccc2)c1C(=O)c1ccccc1	-12	i	-0.16	i	i	i	.	.	.

Bioassay records as filed in PubChem.
